# Test results from ChEMBL document CHEMBL5370653, “Stereoselective Synthesis, Pro-resolution, and Anti-inflammatory Actions of RvD5n-3 DPA” (J Nat Prod, 2023).
# Calls of active or inactive are those of the source. No cut-off for these calls is given here.
# Legend:
# Macrophage [1] = assay: Induction of phagocytosis in human macrophages assessed as clearance of pHrodo red-conjugated zymosan A particles at 0.001 to 10 nM measured after 2 hrs by hoechst 33342 staining based high content imaging analysis; assay type: functional, cell-based; conditions: dose 0.001-10 nM
# Procedure, shortened: (§1)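 Macrophages from donor PBMCs (7 days, RPMI-1640, 10% human serum, 20 ng/mL GM-CSF), 50,000 cells/well, adhered overnight, Hoechst-stained. Pretreated 15 min at 37 °C in RPMI-1640 with 0.001–10 nM or 0.05% ethanol vehicle. Opsonized pHrodo particles added (S. aureus or E. coli 5 μg/well, zymosan 2.5 μg/well). Phagocytosis imaged over 2 h. Mean ± SEM, N = 6 donors.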
# [2] = Retention time of the compound in human serum by RP-LC-MS/MS; assay type: ADME, cell-free
# Procedure, shortened: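 Pooled human serum (0.5 mL) mixed with 2 volumes cold MeOH containing d5-Maresin 1, held at −20 °C ≥45 min, then centrifuged. Automated C18 SPE at pH 3.5. Analyzed on a C18 Poroshell column at 0.5 mL/min with a MeOH/H2O/acetic acid gradient. MRM transition 361 > 199.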
# Macrophage [3] = assay: Induction of phagocytosis in human macrophages assessed as clearance of pHrodo green conjugated Staphylococcus aureus at 0.001 to 10 nM measured after 2 hrs by hoechst 33342 staining based high content imaging analysis; assay type: functional, cell-based; conditions: dose 0.001-10 nM; procedure, shortened: as §1
# Macrophage [4] = assay: Induction of phagocytosis in human macrophages assessed as clearance of pHrodo red-conjugated Escherichia coli at 0.001 to 10 nM measured after 2 hrs by hoechst 33342 staining based high content imaging analysis; assay type: functional, cell-based; conditions: dose 0.001-10 nM; procedure, shortened: as §1
# Neutrophil [5] = assay: Induction of phagocytosis in human Neutrophil assessed as clearance of pHrodo red-conjugated Escherichia coli at 0.001 to 10 nM measured after 2 hrs by hoechst 33342 high content imaging analysis; assay type: functional, cell-based; conditions: dose 0.001-10 nM
# Procedure, shortened: (§2)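 Blood neutrophils from healthy donors, Hoechst 33342-stained, in X-VIVO15 with 2 mM L-glutamine and 1% pen/strep, 250,000 cells/well, adhered 30 min at 37 °C. Pretreated 15 min at 37 °C with 0.001–10 nM or 0.05% ethanol vehicle. Then given IgG-opsonized pHrodo particles (S. aureus 5 μg/well, E. coli 5 μg/well, zymosan 2.5 μg/well). Signal rise imaged over 2 h. Mean ± SEM, N = 6 donors.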
# Neutrophil [6] = assay: Induction of phagocytosis in human neutrophils assessed as clearance of pHrodo green conjugated Staphylococcus aureus at 0.001 to 10 nM measured after 2 hrs by hoechst 33342 staining based high content imaging analysis; assay type: functional, cell-based; conditions: dose 0.001-10 nM; procedure, shortened: as §2
# Neutrophil [7] = assay: Induction of phagocytosis in human neutrophils assessed as clearance of pHrodo red-conjugated zymosan A particles at 0.001 to 10 nM measured after 2 hrs by hoechst 33342 staining based high content imaging analysis; assay type: functional, cell-based; conditions: dose 0.001-10 nM; procedure, shortened: as §2
# Macrophage [8] = assay: Antiinflammatory activity in human macrophages assessed as decrease in CD142 level at 10 nM incubated for 7 days by flow cytometry analysis; assay type: functional, cell-based; conditions: time 7.0 day
# Procedure, shortened: (§3)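 PBMCs from healthy donors (dextran RBC sedimentation, Histopaque-1077) seeded in low-adhesion plates, 800,000 cells/well. Differentiated to macrophages over 7 days in RPMI-1640 with 10% human serum and 20 ng/mL GM-CSF, with 10 nM test agent or 0.05% ethanol vehicle. Lifted with 5 mM EDTA, Fc-blocked with gamma globulins, surface-stained, then fixed/permeabilized for Arg1. Median fluorescence intensities analyzed by PLS-DA and VIP scores.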
# Macrophage [9] = assay: Antiinflammatory activity in human macrophages assessed as decrease in CD80 level at 10 nM incubated for 7 days by flow cytometry analysis; assay type: functional, cell-based; conditions: time 7.0 day; procedure, shortened: as §3
# Macrophage [10] = assay: Antiinflammatory activity in human macrophages assessed as increase in arginase-1 level at 10 nM incubated for 7 days by flow cytometry analysis; assay type: functional, cell-based; conditions: time 7.0 day; procedure, shortened: as §3
# Macrophage [11] = assay: Antiinflammatory activity in human macrophages assessed as increase in MerTK level at 10 nM incubated for 7 days by flow cytometry analysis; assay type: functional, cell-based; conditions: time 7.0 day; procedure, shortened: as §3
# Macrophage [12] = assay: Antiinflammatory activity in human macrophages assessed as increase in CD163 at 10 nM incubated for 7 days by flow cytometry analysis; assay type: functional, cell-based; conditions: time 7.0 day; procedure, shortened: as §3
smiles,measurement,setting,value
CC/C=C\C[C@H](O)/C=C/C=C\C/C=C\C=C\[C@@H](O)CCCCCC(=O)O,Activity,Macrophage [1],Active
same,Retention_time,[2],13.5 min
same,Activity,Macrophage [3],Active
same,Activity,Macrophage [4],Active
same,Activity,Neutrophil [5],Active
same,Activity,Neutrophil [6],Active
same,Activity,Neutrophil [7],Active
same,Activity,Macrophage [8],Active
same,Activity,Macrophage [9],Active
same,Activity,Macrophage [10],Active
same,Activity,Macrophage [11],Active
same,Activity,Macrophage [12],Active
